Consider two compounds from ChEMBL document CHEMBL1122782, “Bulky amine analogues of ketoprofen: potent antiinflammatory agents” (J Med Chem, 1984).

Common to all, as to format: functional
Assay [1] concerns Rattus norvegicus. The assay can be described thus: Ulcerogenicity was measured in intestine during the 3 week adjuvant arthritis test, no of animals with ulcers out of 8 animals tested at 0.41 mM/kg (126 mg) was reported. The essentials:
(§1)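 Male Sprague-Dawley rats (200–230 g) were injected in the plantar tissue of one hind paw with 0.1 mL of 0.6% M. butyricum suspension in heavy mineral oil. Daily oral gavage began on the day of adjuvant injection and ran for the 21 days, with drug suspended in 1% gum tragacanth or a corn oil-water emulsion. At the end the rats were sacrificed and the small intestine and stomach were examined for ulcers. Results are given as animals with ulcers/animals tested.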

Assay [2] relates to Rattus norvegicus. The assay can be described thus: Ulcerogenicity was measured in intestine during the 3 week adjuvant arthritis test, no of animals with ulcers out of 72 animals tested at 0.08 mM/kg (24.6 mg) was reported. The essentials:
(§2)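 In the 21-day adjuvant arthritis model, male Sprague-Dawley rats (200–230 g) received an M. butyricum mineral-oil suspension into one hind paw. They were dosed daily by gavage from the day of injection. At the end of the study the rats were killed, and the small intestines were examined for ulcers. Results are given as the number of ulcerated animals over the number tested.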

Assay [3] has as its system Rattus norvegicus. The assay is described as follows: Ulcerogenicity was measured in stomach during the 3 week adjuvant arthritis test, no of animals with ulcers out of 55 animals tested at 0.50 mM/kg (154 mg) was reported. The procedure, abridged:
as §1

The subject of assay [4] is Rattus norvegicus. The assay can be described thus: Ulcerogenicity was measured in intestine during the 3 week adjuvant arthritis test, no of animals with ulcers out of 55 animals tested at 0.50 mM/kg (154 mg) was reported. The essentials:
as §2

For assay [5], the system named is Rattus norvegicus. The assay is described as follows: Antiinflammatory efficacy is measured by the weight gain in rats during the 3 week adjuvant arthritis test at 0.08 mM/kg (24.6 mg). The essentials: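 Rats were adjuvant-injected (M. butyricum in mineral oil, one hind paw) or given a mineral-oil placebo. They were dosed by gavage daily for 21 days from the injection day, with vehicle only for both control groups, then weighed at the end. Weight gain % = (treated − adjuvant control)/(negative control − adjuvant control) × 100.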

Assay [6] concerns Rattus norvegicus. The assay can be described thus: Antiinflammatory efficacy is measured by the percent inhibition of paw volume during the 3 week adjuvant arthritis test at 0.08 mM/kg (24.6 mg). The essentials: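 Male Sprague-Dawley rats (200–230 g) were used in groups of eight. Each received 0.1 mL of 0.6% M. butyricum in heavy mineral oil into the plantar tissue of one hind paw. Daily oral gavage in 1% gum tragacanth or corn oil-water emulsion began on the injection day and ran 21 days. Total hind paw volume was measured by mercury displacement, and inhibition was taken versus vehicle-treated adjuvant controls.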

For assay [7], the species on record is Rattus norvegicus. The assay is described as follows: Compound was evaluated for highest non-ulcerogenic dose (less than 50% ulcer incidence). To be noted: read-out: ED50. The procedure, abridged:
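Taken from the 21-day adjuvant arthritis test in male Sprague-Dawley rats dosed orally each day from the day of adjuvant injection. Small intestines and stomachs were examined for ulceration at the end. The value is the highest dose giving less than 50% ulcer incidence.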

Assay [8] has as its system Rattus norvegicus. The assay is described as follows: The mean increase in paw volume was compared between drug treated groups and placebo to calculate the percent inhibition in rats at 0.08 mmol/kg by carrageenan Edema Assay; 40-49.
Assay [9] concerns Rattus norvegicus. The assay can be described thus: Ulcerogenicity was measured in stomach during the 3 week adjuvant arthritis test, no of animals with ulcers out of 8 animals tested at 0.41 mM/kg (126 mg) was reported. The procedure, abridged:
as §1

Assay [10] relates to Rattus norvegicus. The assay is described as follows: Ulcerogenicity was measured in stomach during the 3 week adjuvant arthritis test, no of animals with ulcers out of 72 animals tested at 0.08 mM/kg (24.6 mg) was reported. The essentials:
as §1

Assay [11] concerns Rattus norvegicus. The assay can be described thus: The percent inhibition was calculated from the average differences in hind paw volume between the adjuvant injected controls and the adjuvant-injected medicated rats at 0.08 mmol/kg; 60-69. To be noted: Rattus norvegicus.
Assay [12] relates to Rattus norvegicus. The assay can be described thus: Antiinflammatory efficacy is measured by the weight gain in rats during the 3 week adjuvant arthritis test at 0.50 mM/kg (154 mg). The procedure, abridged:
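Male Sprague-Dawley rats (200–230 g), eight per group, received 0.1 mL of 0.6% M. butyricum in heavy mineral oil (negative controls: mineral oil) into one hind-paw plantar tissue. Daily gavage in 1% gum tragacanth or corn oil-water emulsion began on the injection day, for 21 days. Weight gain is expressed as (treated − adjuvant control)/(negative control − adjuvant control) × 100.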

The subject of assay [13] is Rattus norvegicus. The assay is described as follows: The percent inhibition was calculated from the average differences in hind paw volume between the adjuvant injected controls and the adjuvant-injected medicated rats at 0.08 mmol/kg; 70-79.
Assay [14] has as its system Rattus norvegicus. The assay is described as follows: The mean increase in paw volume was compared between drug treated groups and placebo to calculate the percent inhibition in rats at 0.08 mmol/kg by carrageenan Edema Assay; 60-69.

As a reminder, the Inhibition is the share of the control response that was lost under treatment. Broadly, the inhibition in vivo is the drop in the measured response relative to a control, in per cent.

With `CCCCC1C(=O)N(c2ccccc2)N(c2ccccc2)C1=O` [PHENYLBUTAZONE], the Ulcerogenic index came to 2 with Rattus norvegicus [1]; 11 in the assay on Rattus norvegicus [2]; 17 with Rattus norvegicus [3]; 36 in the assay with Rattus norvegicus [4]; 3 in the assay on Rattus norvegicus [9]; 14 with Rattus norvegicus [10]. Moreover, the Weight gain in the assay on Rattus norvegicus [5] is 21%; in the assay with Rattus norvegicus [12], 41%. Further, the Inhibition with Rattus norvegicus [6] stood at 66%. In addition, the highest non-ulcerogenic dose in the assay filed under Rattus norvegicus [7] is 40 µmol/kg. The inhibition in vivo at 80 µmol/kg with Rattus norvegicus [8] was 40%; in the assay on Rattus norvegicus [11], 60%.

For `CC1CN(CC(C)c2cccc(C(=O)c3ccccc3)c2)CC(C)O1` (centres undefined), the inhibition in vivo at 80 µmol/kg in the assay on Rattus norvegicus [13] was 70%; in the assay with Rattus norvegicus [14] it was 60%.
